Series [1] can be described thus: Antioxidant activity assessed as inhibition of xanthine-xanthine oxidase generated superoxide anion radical production assessed as formazone formation at 200 ug/ml after 30 mins by spectrophotometric analysis. It is filed as functional. The method, boiled down:
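Superoxide generation was run with and without compound at 200 µg/mL. Fractions were sonicated in phosphate buffer, and mixtures were incubated at 37 °C for 30 min. The reaction was stopped with glacial acetic acid, and formazone formed was measured spectrophotometrically. Allopurinol was the standard, and values are mean SD of six.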

Series [2] can be described thus: Antioxidant activity assessed as inhibition non-enzymatic reactants generated hydroxyl radical production at 200 ug/ml after 90 mins by spectrophotometry. It is filed as functional. In a few lines:
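Hydroxyl radicals were generated non-enzymatically from deoxyribose (2.8 mM), FeSO4·7H2O (2 mM), sodium ascorbate (2.0 mM) and H2O2 (2.8 mM) in 50 mM KH2PO4 buffer, pH 7.4. Final volume was 2.5 mL, with or without test compound at 200 µg/mL. Mixtures were incubated at 37 °C for 90 min, MDA formed was measured, and mannitol was the standard. Values are mean SD of six.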

Series [3] is described as follows: Antiinflammatory activity in whole blood assessed as inhibition of LPS-induced TNFalpha production at 400 ug/ml. In kind it is functional.
The nature of series [4]: Antiinflammatory activity in whole blood assessed as inhibition of LPS-induced TNFalpha production. In kind it is functional, tissue-based.
Series [5] in a line: Antiinflammatory activity in whole blood assessed as inhibition of LPS-induced TNFalpha production at 200 ug/ml. In kind it is functional.
Series [6] deals with Rattus norvegicus. Briefly: Antiinflammatory activity in albino rat assessed as inhibition of carrageenin-induced paw oedema at 100 mg/kg, po after 3 hrs by plethysmographic analysis relative to control. It is filed as functional. The method, boiled down:
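Rats received 100 mg/kg po. Oedema was induced by subplantar injection of 0.1 ml of 1% carrageenin into one hind paw. Paw volume was measured plethysmographically immediately after the injection and at 3 h. The volume difference gave the oedema, and percent inhibition was calculated against the control group. Ibuprofen was the reference at an equivalent dose.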

Series [7] in a line: Antioxidant activity assessed as inhibition microsomal lipid peroxidation at 200 ug/ml by thiobarbituric acid test. It is filed as functional. Conditions: Microsome. The method, boiled down:
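Microsomal lipid peroxidation was measured with compound at 200 µg/mL and read as nmol MDA formed per mg protein. α-Tocopherol at 100 µg/mL was the standard. Values are mean SD of six.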

Series [8] can be described thus: Antioxidant activity assessed as inhibition of xanthine-xanthine oxidase generated superoxide anion radical production assessed as formazone formation at 20 ug/ml after 30 mins by spectrophotometric analysis. In kind it is functional. In a few lines:
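Reaction mixtures in phosphate buffer incubated at 37 °C for 30 min, then stopped with 0.5 mL glacial acetic acid. Superoxide quantified as formazone formed (nmol/min), read spectrophotometrically. Mean SD of six values.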

Series [9] in a line: Toxicity in albino rat assessed as survival at 100 mg/kg, po. In kind it is organism-based. On the set-up: dose 100 mg/kg, route oral. Conditions: in vivo, read-out: Activity. The method, boiled down:
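Albino rats were dosed orally in the carrageenin hind-paw oedema study. Survival was recorded, and animals were examined macroscopically and by autopsy.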

The test system of series [10] is Rattus norvegicus. Briefly: Toxicity in albino rat at 100 mg/kg, po by macroscopic analysis. Conditions: in vivo.
Series [11] concerns Rattus norvegicus. Briefly: Toxicity in albino rat at 100 mg/kg, po by autopsy. In kind it is organism-based. On the set-up: dose 100 mg/kg, route oral. Conditions: in vivo.
Series [12] is described as follows: Antioxidant activity assessed as inhibition non-enzymatic reactants generated hydroxyl radical production at 100 ug/ml after 90 mins by spectrophotometry. It is filed as functional.
Series [13] can be described thus: Antioxidant activity assessed as inhibition microsomal lipid peroxidation at 100 ug/ml by thiobarbituric acid test. It is filed as functional. Conditions: Microsome.

The source made the active and inactive calls. The rule behind the calls is not given here.

Broadly, the inhibition is the share of the control response that was lost under treatment. What is called inhibition in vivo is the relative decrease from the control value, in per cent.

As to `COC(=O)c1cc2cc(/C=C/C(=O)c3ccccc3)c3c(ccc4c(C)cc(=O)oc43)c2oc1=O`, the inhibition is 29% in series [1], 27% in series [2], “Dose-dependent effect” in series [4] and 23% in series [7]. Also, the inhibition at 400 µg/mL in series [3] is 21%. In addition, in series [5], the inhibition at 200 µg/mL worked out at 4%. Further, the inhibition in vivo at 100 mg/kg with Rattus norvegicus [6] was found to be 33%.
For `CC(=O)c1cc2cc(/C=C/C(=O)c3ccco3)c3c(ccc4c(C)cc(=O)oc43)c2oc1=O`, the inhibition at 400 µg/mL in [3] came out at 43%. Moreover, the inhibition result in series [4] is “Dose-dependent effect”. Further, the inhibition at 200 µg/mL in series [5] turned out to be 25%. In addition, in the series with Rattus norvegicus [6], the inhibition in vivo at 100 mg/kg is 26%.
Take `CC(=O)c1cc2cc(/C=C/C(=O)c3ccc(C)cc3)c3c(ccc4c(C)cc(=O)oc43)c2oc1=O`: the inhibition at 400 µg/mL in series [3] worked out at 47%. The inhibition entry in series [4] is “Dose-dependent effect”. Besides, in [5], the inhibition at 200 µg/mL came to 33%. Further, the inhibition in vivo at 100 mg/kg with Rattus norvegicus [6] worked out at 29%.
`Oc1ncnc2[nH]ncc12`: the inhibition in series [8] came to 42%.
Regarding `COC(=O)c1cc2cc(/C=C/C(=O)c3cccs3)c3c(ccc4c(C)cc(=O)oc43)c2oc1=O`, the survival in series [9] is 80%. Besides, the Activity result in the series on Rattus norvegicus [10] and with Rattus norvegicus [11] was “Non-toxic” each time. Moreover, the inhibition in vivo at 100 mg/kg with Rattus norvegicus [6] turned out to be 3.5%.
As for `CCOC(=O)c1cc2cc(/C=C/C(=O)c3ccco3)c3c(ccc4c(C)cc(=O)oc43)c2oc1=O`, the values for the inhibition in series [1], in [2] and in series [7] were 30%, 21% and 24%, respectively. For the same compound, the survival in [9] came to 80%. The Activity result with Rattus norvegicus [10] and with Rattus norvegicus [11] was “Non-toxic” each time. Besides, the inhibition in vivo at 100 mg/kg in the series on Rattus norvegicus [6] was found to be 13%.
As for `CCOC(=O)c1cc2cc(/C=C/C(=O)c3cccs3)c3c(ccc4c(C)cc(=O)oc43)c2oc1=O`, the inhibition in series [1] was found to be 24%; in series [2], 26%; in series [7], 27%. Moreover, the survival in series [9] amounted to 80%. The Activity result in the series on Rattus norvegicus [10] and in the series on Rattus norvegicus [11] was “Non-toxic” throughout. Further, the inhibition in vivo at 100 mg/kg with Rattus norvegicus [6] was 8.77%.
As to `OC[C@@H](O)[C@@H](O)[C@H](O)[C@H](O)CO`, the inhibition in [12] came out at 40%.
In the case of `CCOC(=O)c1cc2cc(/C=C/C(=O)c3ccc(C)cc3)c3c(ccc4c(C)cc(=O)oc43)c2oc1=O`, the inhibition result in the series with Rattus norvegicus [6] was “inactive”.
`CCOC(=O)c1cc2cc(/C=C/C(=O)c3ccccc3)c3c(ccc4c(C)cc(=O)oc43)c2oc1=O`: the inhibition result in the series with Rattus norvegicus [6] is “inactive”.
Consider `COC(=O)c1cc2cc(/C=C/C(=O)c3ccco3)c3c(ccc4c(C)cc(=O)oc43)c2oc1=O`, for which the inhibition result in the series on Rattus norvegicus [6] was “inactive”.
As for `CC(C)Cc1ccc(C(C)C(=O)O)cc1` (stereo unspecified) [IBUPROFEN], in the series with Rattus norvegicus [6], the inhibition in vivo at 100 mg/kg amounted to 59.5%.
For `Cc1c(C)c2c(c(C)c1O)CC[C@@](C)(CCC[C@H](C)CCC[C@H](C)CCCC(C)C)O2`, the inhibition in series [13] stood at 41%.
For the compound `COC(=O)c1cc2cc(/C=C/C(=O)c3ccc(C)cc3)c3c(ccc4c(C)cc(=O)oc43)c2oc1=O`, the inhibition entry with Rattus norvegicus [6] was “inactive”.

Values taken from ChEMBL document CHEMBL1806481, “Synthesis and anti-inflammatory activity of novel biscoumarin-chalcone hybrids” (Bioorg Med Chem Lett, 2011).
